Sampled rows, rich in hits. Any-hit rate of the full collection: about 3.3%.
PRMT1 inh – PRMT1 (human) inhibition, primary screen; Q99873; recombinant PRMT1, activity-based probe fluorescence polarization; inhibition, % at 2.79 µM; 370,000 compounds, 1.3% hits; AID 652257;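 active = inhibition above about 21% made by adding two undisclosed values, limit read from the data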
SIAE primary – inhibitors of human sialic acid acetylesterase SIAE; Q9HAT2; SIAE FP-Rh probe binding, fluorescence polarization; inhibition, % at 9.66 µM; 370,000 compounds, 0.69% hits;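 active = inhibition above a cutoff: mean of compounds within the control limits plus 3 SD of those, cut at about 17% in these data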;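 note: 0% = plate median of compound wells and 100% = probe without SIAE protein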
ABHD4 inh – inhibits mouse alpha/beta hydrolase domain 4 | Q8VD66 | purified mABHD4, FP-Rh probe fluorescence polarization | inhibition, % at 8.92 µM | 370,000 compounds, 0.54% hits | AID 720543;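 active = inhibition exceeding the mean over every tested compound plus 3 SD, cut at about 30% in these data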;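 note: 0% = plate median of compound wells and 100% = S159A mutant with DMSO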
Target sequence (Q8VD66 whole entry, looked up, the tested form may be a part): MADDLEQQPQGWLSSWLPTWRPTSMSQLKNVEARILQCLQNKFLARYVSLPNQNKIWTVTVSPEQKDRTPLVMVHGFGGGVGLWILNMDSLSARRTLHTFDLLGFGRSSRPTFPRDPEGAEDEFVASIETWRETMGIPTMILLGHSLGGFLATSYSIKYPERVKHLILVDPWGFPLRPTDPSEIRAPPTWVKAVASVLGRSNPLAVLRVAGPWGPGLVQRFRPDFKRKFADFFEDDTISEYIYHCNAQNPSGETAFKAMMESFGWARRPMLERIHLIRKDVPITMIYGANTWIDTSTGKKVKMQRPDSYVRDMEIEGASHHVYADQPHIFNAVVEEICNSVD
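Test system: mABHD4 protein | Buffer or medium: HEPES pH 7.0 buffer, 150 mM NaCl, 0.01% Pluronic F-127 | Probe or stimulus: FP-Rh fluorescent activity-based probe, added after compound pre-incubation | Timing: Pre-incubation 45 min, probe exposure 60 min, at 25 °C | Technique: Fluorescence polarization, excitation 525 nm, emission 598 nm, BODIPY TMR filters | Repeats: Single well per compound (singlicate)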
rCAG binder – binds r(CAG) RNA repeats. r(CAG) RNA repeat, TO-PRO-1 dye displacement fluorescence. inhibition, % at 3 µM. 370,000 compounds, 1.3% hits;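 active = inhibition above the plate cutoff, the mean of all test compounds on that plate plus 3 SD, cut at about 35% in these data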;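 note: 0% = DMSO alone and 100% = 100 µM mitoxantrone as full dye displacement; higher means more dye released from RNA so lower well fluorescence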
TCR-CD3 inh – blocks the human TCR-CD3 interaction; TAMRA-labeled TCR probe fluorescence, biochemical; 360,000 compounds, 0.37% hits; inhibition, % at 9.4 µM; in the data active = inhibition above about 19%;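 note: recombinant mutant TCR 2C K166C tagged with TAMRA read by polarization; 0% = receptor in buffer alone and 100% = receptor with positive control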
rCAG bind conf – r(CAG) RNA repeat binding, confirmation. TO-PRO-1 dye displacement fluorescence. inhibition, % at 3 µM. 4,300 compounds, 70% hits. shares compounds with rCAG binder;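 active = inhibition above a per-plate cutoff, the mean inhibition of sample wells plus 3 SD, cut at about 35% in these data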;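 note: loss of TO-PRO-1 fluorescence as compound displaces dye from 1x1 AA loop RNA; 0% = DMSO only wells and 100% = 100 µM mitoxantrone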
DNA CAG counter – disrupts DNA CAG TO-PRO-1 complex, flagging rCAG hits. d(CAG) DNA oligo TO-PRO-1 dye displacement, fluorescence. inhibition, % at 3 µM. shares compounds with rCAG binder. AID 652068. 4,300 compounds, 94% hits;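 active = inhibition above its plate's cutoff, the mean test-well inhibition plus 3 SD, cut at about 4.8% in these data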;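 note: 0% = DNA dye mix with DMSO and 100% = 100 µM mitoxantrone; hits displace the dye from DNA and so lower well fluorescence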
dCAG dye DR – disrupts DNA CAG TO-PRO-1 complex in dose response; DNA CAG/GTC duplex TO-PRO-1 dye displacement fluorescence; shares compounds with rCAG binder; IC50, µM; 250 compounds, 20% hits; in the data active = IC50 below about 10 µM
Starred values were filed as active, the others as inactive.

For COc1cc(/C=C(\C#N)C(=O)Nc2ccccc2C(=O)O)cc(Cl)c1OC the results were PRMT1 inh 7, SIAE primary -20, ABHD4 inh -18, rCAG binder 47*, TCR-CD3 inh -14, rCAG bind conf 77* and DNA CAG counter 41*.
For CCOc1ccc(-n2ccnc(SCC(=O)NCCc3ccccc3)c2=O)cc1 the results were PRMT1 inh 15, SIAE primary 3, ABHD4 inh 2, rCAG binder -7 and TCR-CD3 inh 7.
COc1cc(/C=C2\SC(=S)N(CCCCC(=O)O)C2=O)ccc1OS(=O)(=O)c1ccc(C)cc1 was read as PRMT1 inh 7, SIAE primary -13, ABHD4 inh 16, rCAG binder 79*, TCR-CD3 inh 13, rCAG bind conf 80* and DNA CAG counter 44*.
NC(=O)c1ccccc1NS(=O)(=O)c1ccccc1 was read as PRMT1 inh 0, SIAE primary 3, ABHD4 inh -1, rCAG binder 1 and TCR-CD3 inh 0.
Screening COc1ccc(/C=C2\SC(=S)N(C(C(=O)O)c3ccccc3)C2=O)c(OC)c1 (stereo unspecified) returned PRMT1 inh -4, SIAE primary -12, ABHD4 inh -7, rCAG binder 79*, TCR-CD3 inh 3, rCAG bind conf 79* and DNA CAG counter 45*.
For Cc1ccccc1S(=O)(=O)N1[C@@H](c2ccc(F)cc2)C(C(=O)O)=CC[C@H]1c1ccc(Cl)cc1 the results were PRMT1 inh -1, SIAE primary 10, ABHD4 inh 8, rCAG binder 58*, TCR-CD3 inh -1, rCAG bind conf 72*, DNA CAG counter 33* and dCAG dye DR inactive.
`O=Nc1c(-c2c(O)[nH]c3cc(Br)ccc23)[nH]c2ccccc12` gave PRMT1 inh 1, SIAE primary -3, ABHD4 inh -4, rCAG binder 59*, TCR-CD3 inh -4, rCAG bind conf 54* and DNA CAG counter 36*.
Screening CCc1ccc(/C=C/C(=O)C2C(=O)c3ccccc3C2=O)cc1 returned PRMT1 inh 0, SIAE primary -13, ABHD4 inh -29, rCAG binder 64*, TCR-CD3 inh 6, rCAG bind conf 79* and DNA CAG counter 39*.
For Cc1ccc(NC(=O)CN(C)C(=O)c2cc(-c3ccco3)nc3ccccc23)cc1 the results were PRMT1 inh 15, SIAE primary 1, ABHD4 inh -4, rCAG binder 35*, TCR-CD3 inh 2, rCAG bind conf 14 and DNA CAG counter 8.7*.
Screening CC(=O)C1=C(C)N(Cc2ccc(Cl)cc2)C(=S)NC1c1ccccc1 (stereo unspecified) returned PRMT1 inh 0, SIAE primary -4, ABHD4 inh -9, rCAG binder 3 and TCR-CD3 inh -13.
`Cc1cc(NC(=O)CSc2ncnc3sccc23)no1` gave PRMT1 inh -4, SIAE primary 0, ABHD4 inh -3, rCAG binder 0 and TCR-CD3 inh 2.
O=C(Nc1ccc(F)cc1)C1COc2ccccc2O1 (stereo unspecified) was read as PRMT1 inh -2, SIAE primary 1, ABHD4 inh -8, rCAG binder 1 and TCR-CD3 inh -1.
For Cc1ccc(OCCNC(=O)[C@H]2O[C@@H](n3ccc(=O)[nH]c3=O)[C@H](O)[C@@H]2O)cc1C the results were PRMT1 inh -2, SIAE primary -7, ABHD4 inh 0, rCAG binder 2 and TCR-CD3 inh 5.
Screening COc1ccc(OC)c(C2C(C(=O)c3cc4ccccc4o3)=C(O)C(=O)N2c2cc(C)on2)c1 (stereo unspecified) returned PRMT1 inh 2, SIAE primary -3, ABHD4 inh -4, rCAG binder 38*, TCR-CD3 inh -15, rCAG bind conf 42* and DNA CAG counter 12*.
CN1[C@@H](Cc2ccccc2)COc2cccc(F)c2S1(=O)=O was read as PRMT1 inh 1, SIAE primary -6, ABHD4 inh 0 and rCAG binder 3.
Screening COc1cc(N/N=C(\C)c2ccc(O)c(C)c2)nc(-c2ccccc2)n1 returned PRMT1 inh -4, SIAE primary 9, ABHD4 inh -1, rCAG binder 12 and TCR-CD3 inh 3.
`O=C(Nc1ccc(S(=O)(=O)Nc2nccs2)cc1)c1cc(-c2ccccc2)nc2ccccc12` gave PRMT1 inh -1, SIAE primary -17, ABHD4 inh -84, rCAG binder 74*, TCR-CD3 inh 9, rCAG bind conf 76* and DNA CAG counter 38*.
For O=C(CC1C[C@H](C(=O)N2CCOCC2)[C@@]2(CCC3CCCC3)c3[nH]c4ccccc4c3CCN2C1=O)NCCCn1ccnc1 (stereo partly specified) the results were PRMT1 inh -1, SIAE primary 2, ABHD4 inh 3, rCAG binder 35*, TCR-CD3 inh 0, rCAG bind conf 2 and DNA CAG counter 2.
For CCN(CC)S(=O)(=O)c1cc(C(=O)Nc2ccccc2C(=O)O)ccc1OC the results were PRMT1 inh -3, SIAE primary -4, ABHD4 inh 3, rCAG binder 37*, TCR-CD3 inh 9, rCAG bind conf 29 and DNA CAG counter 6.6*.
O=C(NCc1ccccn1)c1ccc(NS(=O)(=O)c2cccc(Cl)c2)cc1 was read as PRMT1 inh -2, SIAE primary 0, ABHD4 inh -6, rCAG binder 9 and TCR-CD3 inh 9.
O=C(NN=Cc1ccc(-c2ccccc2)cc1)c1cc(-c2ccc(Cl)cc2)n[nH]1 was read as PRMT1 inh -4, SIAE primary -1, ABHD4 inh -11 and rCAG binder 10.
Screening Cc1nn(-c2ccccc2)c(Cl)c1/C=C(/CC(=O)O)c1nc2ccccc2s1 returned PRMT1 inh -2, SIAE primary -1, ABHD4 inh 0, rCAG binder 47*, TCR-CD3 inh 1, rCAG bind conf 36* and DNA CAG counter 9.8*.
Screening CNC(=O)[C@@H]1CCC(=O)N1 returned PRMT1 inh -2, SIAE primary 4, ABHD4 inh 1, rCAG binder -1 and TCR-CD3 inh -4.
For Cc1ccc(NC(=O)c2cc3c(s2)CCCC3)cc1S(=O)(=O)Nc1ccccc1Cl the results were PRMT1 inh 1, SIAE primary -126, ABHD4 inh -95, rCAG binder 47*, TCR-CD3 inh 11, rCAG bind conf 38* and DNA CAG counter 13*.
Screening COc1ccccc1-n1c(SCC(=O)c2ccc(O)cc2O)nc2cc([N+](=O)[O-])ccc21 returned PRMT1 inh 0, SIAE primary -63, ABHD4 inh -61, rCAG binder 49*, TCR-CD3 inh 1, rCAG bind conf 47* and DNA CAG counter 22*.

Screening results: PubChem BioAssay, The Scripps Research Institute Molecular Screening Center
